In paper PMC6130786 (ACS Omega, 2018):

Key:
tau fibrils = tau fibrils (Homo sapiens, UniProt P10636); assay: Thioflavin-T competition binding assay, tau fibrils
Method in brief: (§1)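 Fibrils were prepared per earlier work and held fixed at 1 μM. Thioflavin-T was 50 nM with Aβ fibrils and 4 μM with tau fibrils. Test compound at varying concentrations was diluted in 30 mM Tris-HCl pH 7.4 with 0.1% BSA. Incubation was 1.5 h at room temperature, and fluorescence was read at ex 440/30, em 485/20. EC50 came from a one-site competitive fit, Ki = EC50/(1+[ligand]/Kd), as mean ± SD of two assays.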

Aβ fibrils = Aβ fibrils (Homo sapiens, UniProt P05067); assay: Thioflavin-T competition binding assay, Aβ fibrils
Sequence of Aβ fibrils (P05067 672-713): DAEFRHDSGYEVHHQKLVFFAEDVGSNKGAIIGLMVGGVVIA
Method in brief: as §1

Sequence of tau fibrils (P10636 560-692 limits assumed): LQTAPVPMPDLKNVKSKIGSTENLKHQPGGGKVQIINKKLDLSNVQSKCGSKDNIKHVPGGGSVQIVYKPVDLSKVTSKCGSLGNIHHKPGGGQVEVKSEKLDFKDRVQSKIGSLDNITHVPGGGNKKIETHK

Structure (SMILES)	Ki (tau fibrils)	Ki (Aβ fibrils)
COc1ccc(/C=C/C(=O)c2nc3ccccc3s2)cc1 [Compound 4, (E)-1-(Benzo[d]thiazol-2-yl)-3-(4-methoxyphenyl)prop-2-en-1-one]	716 ± 58.7 nM	353 ± 29.7 nM
CN(C)c1ccc(/C=C/C(=O)c2nc3ccccc3s2)cc1 [Compound 5, (E)-1-(Benzo[d]thiazol-2-yl)-3-(4-(dimethylamino)phenyl)prop-2-en-1-one]	–	91 ± 12.7 nM
O=C(/C=C/c1ccc([N+](=O)[O-])cc1)c1nc2ccccc2s1 [Compound 6, (E)-1-(Benzo[d]thiazol-2-yl)-3-(4-nitrophenyl)prop-2-en-1-one]	–	89 ± 26.9 nM
COc1ccc(/C=C/C(=O)c2nccs2)cc1 [Compound 7, (E)-3-(4-Methoxyphenyl)-1-(thiazol-2-yl)prop-2-en-1-one]	> 1000 nM	> 500 nM
CN(C)c1ccc(/C=C/C(=O)c2nccs2)cc1 [Compound 8, (E)-3-(4-(Dimethylamino)phenyl)-1-(thiazol-2-yl)prop-2-en-1-one]	401 ± 118 nM	505 ± 49.5 nM
O=C(/C=C/c1ccc([N+](=O)[O-])cc1)c1nccs1 [Compound 9, (E)-3-(4-Nitrophenyl)-1-(thiazol-2-yl)prop-2-en-1-one]	–	404 ± 80.6 nM
COc1ccc(-c2cc(-c3nccs3)on2)cc1 [Compound 10, 3-(4-Methoxyphenyl)-5-(thiazol-2-yl)isoxazole]	> 1000 nM	> 1000 nM
COc1ccc(-c2cc(-c3nccs3)n[nH]2)cc1 [Compound 12, 2-(5-(4-Methoxyphenyl)-1H-pyrazol-3-yl)thiazole]	> 1000 nM	> 1000 nM
COc1ccc(/C=C/c2cc(-c3nccs3)[nH]n2)cc1 [Compound 13, (E)-2-(3-(4-Methoxystyryl)-1H-pyrazol-5-yl)thiazole]	> 1000 nM	327 ± 76.4 nM
